Active and inactive are the calls of the source.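 Rule for the calls: active = mean IC50 of 20 µM or lower in the 24 hour cytotoxicity test; inactive = the rest.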

The test system of the test is CHO-XBP1 cytotoxicity, ATPlite luminescence, 24 h. Briefly: cytotoxicity in CHO-XBP1 reporter cells, SAR follow-up, cytotoxicity control for UPR apoptotic arm activator project, cell-based, 24 h exposure, ATPlite luminescence (AID 588558). The procedure, abridged: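 Material: CHO-XBP1 cells | Quantity: 1000 cells/well | Medium: F12 with 10% FBS | Incubation: 24 h compound exposure at 37 °C | Measured by: ATPLite 1-Step luminescence | Controls: Tunicamycin positive control, final concentration 10 µg/mL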
(In general: In ATP-based viability assays light output follows the ATP content of the culture.)

On to `O=C(Nc1nc2ccc(F)c(F)c2s1)c1ccccn1`, for which the IC50 – broadly, the concentration that gives 50% inhibition – was 1.19 µM. For the compound `O=C(Nc1nc2c(F)cc(F)cc2s1)c1ccccn1`, the IC50 is 1.59 µM. As for `CC1CN(S(=O)(=O)c2ccc(NC(=O)c3ccc([N+](=O)[O-])o3)cc2)CC(C)O1` (stereo not given), the IC50 is 34.9 µM (inactive).

Turning to `O=C(Nc1nc2ccc(F)cc2s1)c1ccccn1`, the IC50 is 1.99 µM.

On to `O=C(Nc1nc2c(Cl)cc(Cl)cc2s1)c1ccccn1`, for which the IC50 is 8.77 µM. The figure for `CC1(C)CCN(S(=O)(=O)c2ccc(NC(=O)c3ccc([N+](=O)[O-])o3)cc2)CC1` is 18 µM; for `O=C(Nc1ccc(S(=O)(=O)N2CCCCC2)cc1)c1ccc([N+](=O)[O-])o1` it is > 80 µM (inactive). With `O=C(Nc1nc2cc(F)cc(F)c2s1)c1ccccn1`, the IC50 was 1.05 µM. `O=C(Nc1nc2c(F)ccc(F)c2s1)c1ccccn1`: the IC50 is 1.06 µM. Consider `O=C(Nc1ccc(S(=O)(=O)N2CCC(F)CC2)cc1)c1ccc([N+](=O)[O-])o1`, for which the IC50 is 24.7 µM (inactive).

Turning to `O=C(Nc1ccc(S(=O)(=O)N2CCC(Cl)CC2)cc1)c1ccc([N+](=O)[O-])o1`, the IC50 was > 80 µM (inactive). For the compound `Cc1cc(C)c2nc(NC(=O)c3ccccn3)sc2c1`, the concentration for half-maximal inhibition (IC50) is 3.75 µM. `O=C(Nc1ccc(S(=O)(=O)N2CCOCC2)cc1)c1ccc([N+](=O)[O-])o1`: the IC50 was 32.3 µM (inactive). With `O=C(Nc1nc2c(F)cccc2s1)c1ccccn1` the figure was 1.42 µM; with `O=C(Nc1ccc(S(=O)(=O)N2CCC(O)CC2)cc1)c1ccc([N+](=O)[O-])o1`, 27.9 µM (inactive); with `O=C(Nc1ccc(S(=O)(=O)N2CCOCC2)cc1)c1ccc([N+](=O)[O-])s1`, > 80 µM (inactive).

For the compound `CC1CCN(S(=O)(=O)c2ccc(NC(=O)c3ccc([N+](=O)[O-])o3)cc2)CC1`, the IC50 is 32.2 µM (inactive). For the compound `O=C(Nc1ccc(S(=O)(=O)N2CCCC2)cc1)c1ccc([N+](=O)[O-])o1`, the IC50 was 19.2 µM. Regarding `O=C(Nc1nc2ccc(Cl)cc2s1)c1ccccn1`, the half-inhibitory concentration (IC50) was 1.36 µM. Turning to `O=C(Nc1ccc(S(=O)(=O)N2CCNCC2)cc1)c1ccc([N+](=O)[O-])o1`, the IC50 is > 80 µM (inactive). Turning to `O=C(Nc1nc2cccc(F)c2s1)c1ccccn1`, the 50% inhibitory concentration (IC50) is 1.76 µM. In the case of `O=C(Nc1ccc(S(=O)(=O)c2ccccc2)cc1)c1ccc([N+](=O)[O-])o1`, the IC50 was 18.5 µM. As to `CC(C)(C)C1CCN(S(=O)(=O)c2ccc(NC(=O)c3ccc([N+](=O)[O-])o3)cc2)CC1`, the IC50 is 2.68 µM. As to `O=C(Nc1nc2ccc(C(F)(F)F)cc2s1)c1ccccn1`, the IC50 was 0.97 µM.

On to `O=C(Nc1ccc(S(=O)(=O)C2CCOCC2)cc1)c1ccc([N+](=O)[O-])o1`, for which the IC50 was 37.6 µM (inactive). `O=C(Nc1ccc(S(=O)(=O)N2CCC3(CCCCC3)CC2)cc1)c1ccc([N+](=O)[O-])o1`: the IC50 is 9.05 µM.

Consider `O=C(Nc1nc2cc(F)ccc2s1)c1ccccn1`, for which the IC50 was 1.26 µM. `O=C(Nc1ccc(S(=O)(=O)C2CCCCC2)cc1)c1ccc([N+](=O)[O-])o1`: the IC50 was 22.1 µM (inactive).

As to `O=C(Nc1nc2c(F)c(F)ccc2s1)c1ccccn1`, the IC50 is 1.35 µM.

With `O=C(Nc1nc2cc(F)c(F)cc2s1)c1ccccn1`, the IC50 is 1.81 µM.

These data come from PubChem BioAssay AID588558 (Sanford-Burnham Center for Chemical Genomics, 2011).
